Assay results published in ChEMBL document CHEMBL1155708, “Isoaurostatin, a novel topoisomerase inhibitor produced by Thermomonospora alba” (J Nat Prod, 2001).

How the values were obtained:
[1] = target: T1, Type II restriction enzyme ScaI (Streptomyces caespitosus, UniProt O52691); test: Inhibition of Streptomyces caespitosus Sca 1 assessed as undigested supercoiled pBR322 DNA concentration
T1 sequence (O52691 whole entry): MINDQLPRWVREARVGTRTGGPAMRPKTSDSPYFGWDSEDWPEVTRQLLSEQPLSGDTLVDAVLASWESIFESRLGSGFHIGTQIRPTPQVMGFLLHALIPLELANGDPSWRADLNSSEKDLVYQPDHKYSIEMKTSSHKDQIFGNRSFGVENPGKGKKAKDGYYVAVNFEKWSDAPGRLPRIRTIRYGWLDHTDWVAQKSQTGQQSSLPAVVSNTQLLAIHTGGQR
Summary of the method: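 Restriction enzyme or nuclease activity followed as the remaining undigested supercoiled pBR322 DNA (or RNA) after reaction.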

[2] = target: DNA topoisomerase 2-alpha (Homo sapiens, UniProt P11388); test: Inhibition human placenta topoisomerase 2 assessed as conversion of supercoiled pBR322 DNA to relaxed form
DNA topoisomerase 1 [3] = target: T2, DNA topoisomerase 1 (Homo sapiens, UniProt P11387); test: Inhibition topoisomerase 1 in human A549 cells assessed as conversion of supercoiled pBR322 DNA to relaxed form; format: cell-based
T2 sequence (P11387 whole entry): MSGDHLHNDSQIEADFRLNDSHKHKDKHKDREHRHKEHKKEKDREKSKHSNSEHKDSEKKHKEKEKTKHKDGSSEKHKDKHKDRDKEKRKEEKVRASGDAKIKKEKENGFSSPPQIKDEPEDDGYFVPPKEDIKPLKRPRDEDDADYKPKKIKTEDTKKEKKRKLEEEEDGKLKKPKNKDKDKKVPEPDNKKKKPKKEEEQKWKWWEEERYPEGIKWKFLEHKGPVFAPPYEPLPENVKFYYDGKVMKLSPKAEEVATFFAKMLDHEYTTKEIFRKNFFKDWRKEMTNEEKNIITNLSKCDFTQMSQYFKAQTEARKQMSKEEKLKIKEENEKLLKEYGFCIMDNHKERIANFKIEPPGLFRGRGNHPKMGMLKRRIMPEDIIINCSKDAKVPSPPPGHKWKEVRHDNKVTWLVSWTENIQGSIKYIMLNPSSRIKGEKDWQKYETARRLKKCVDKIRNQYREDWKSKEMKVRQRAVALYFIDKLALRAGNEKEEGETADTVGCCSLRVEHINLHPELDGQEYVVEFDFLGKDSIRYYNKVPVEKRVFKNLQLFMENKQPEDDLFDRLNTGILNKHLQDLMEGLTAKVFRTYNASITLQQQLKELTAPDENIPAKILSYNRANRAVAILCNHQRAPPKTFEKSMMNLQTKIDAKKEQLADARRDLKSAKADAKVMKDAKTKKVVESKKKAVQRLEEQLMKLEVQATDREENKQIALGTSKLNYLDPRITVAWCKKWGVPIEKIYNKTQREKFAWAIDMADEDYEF
Summary of the method: (§1)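 Topo I source: crude extract from cells grown 5 days, PBS-washed and pelleted (1 × 10^6 cells), then lysed 30 min on ice in Tris-HCl pH 7.5 buffer with MgCl2, EGTA, AEBSF, β-mercaptoethanol, 0.5% CHAPS and 10% glycerin. The cleared supernatant relaxes supercoiled pBR322 DNA. Products are resolved on agarose gel and scored by densitometry.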

DNA topoisomerase 1 [4] = target: T2, DNA topoisomerase 1; test: Inhibition topoisomerase 1 in human COLO201 cells assessed as conversion of supercoiled pBR322 DNA to relaxed form; format: cell-based; summary of the method: as §1
DNA topoisomerase 1 [5] = target: T2, DNA topoisomerase 1; test: Inhibition topoisomerase 1 in human HeLa cells assessed as conversion of supercoiled pBR322 DNA to relaxed form; format: cell-based; summary of the method: as §1

DNA topoisomerase 2-alpha, sequence (P11388 whole entry): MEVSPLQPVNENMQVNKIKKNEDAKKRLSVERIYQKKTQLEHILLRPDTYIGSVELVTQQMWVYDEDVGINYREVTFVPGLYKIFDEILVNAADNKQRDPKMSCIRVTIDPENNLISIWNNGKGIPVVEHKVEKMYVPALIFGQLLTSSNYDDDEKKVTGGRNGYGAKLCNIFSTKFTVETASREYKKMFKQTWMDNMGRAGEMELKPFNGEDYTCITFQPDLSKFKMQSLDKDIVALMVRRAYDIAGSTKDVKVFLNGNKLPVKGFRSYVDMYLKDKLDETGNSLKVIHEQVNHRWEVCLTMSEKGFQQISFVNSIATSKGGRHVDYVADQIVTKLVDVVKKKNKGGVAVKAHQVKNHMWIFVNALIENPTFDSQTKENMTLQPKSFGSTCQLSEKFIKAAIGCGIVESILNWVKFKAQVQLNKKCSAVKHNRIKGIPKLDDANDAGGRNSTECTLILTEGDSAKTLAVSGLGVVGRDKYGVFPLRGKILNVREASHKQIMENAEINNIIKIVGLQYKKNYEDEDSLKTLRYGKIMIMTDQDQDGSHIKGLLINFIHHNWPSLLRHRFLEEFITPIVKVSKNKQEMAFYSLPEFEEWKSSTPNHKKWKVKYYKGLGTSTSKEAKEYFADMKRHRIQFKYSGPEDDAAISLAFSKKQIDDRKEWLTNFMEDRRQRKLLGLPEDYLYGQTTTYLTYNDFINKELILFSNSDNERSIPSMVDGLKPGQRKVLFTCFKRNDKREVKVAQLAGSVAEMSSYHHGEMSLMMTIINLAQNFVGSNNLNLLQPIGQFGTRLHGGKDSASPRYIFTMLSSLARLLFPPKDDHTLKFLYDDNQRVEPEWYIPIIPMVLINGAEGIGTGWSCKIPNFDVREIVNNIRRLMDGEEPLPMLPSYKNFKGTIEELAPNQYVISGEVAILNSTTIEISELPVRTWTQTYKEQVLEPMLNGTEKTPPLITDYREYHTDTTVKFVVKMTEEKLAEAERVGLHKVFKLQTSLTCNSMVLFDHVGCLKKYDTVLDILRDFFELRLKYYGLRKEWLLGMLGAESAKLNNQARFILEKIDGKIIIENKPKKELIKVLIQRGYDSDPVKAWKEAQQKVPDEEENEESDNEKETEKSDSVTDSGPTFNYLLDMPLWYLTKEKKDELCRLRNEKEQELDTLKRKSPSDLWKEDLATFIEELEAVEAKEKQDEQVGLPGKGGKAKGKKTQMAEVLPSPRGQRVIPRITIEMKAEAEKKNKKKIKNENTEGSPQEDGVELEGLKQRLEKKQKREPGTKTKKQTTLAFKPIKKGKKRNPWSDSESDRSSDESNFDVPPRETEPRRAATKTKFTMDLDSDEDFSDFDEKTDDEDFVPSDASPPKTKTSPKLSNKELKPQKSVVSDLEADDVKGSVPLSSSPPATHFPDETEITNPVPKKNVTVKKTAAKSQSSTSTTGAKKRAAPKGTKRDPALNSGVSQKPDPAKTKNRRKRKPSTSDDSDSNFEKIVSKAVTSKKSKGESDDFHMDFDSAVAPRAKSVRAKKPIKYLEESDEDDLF

SMILES	IC50 [1]	IC50 [2]	IC50 (DNA topoisomerase 1 [3])	IC50 (DNA topoisomerase 1 [4])	IC50 (DNA topoisomerase 1 [5])
CC[C@@]1(O)C(=O)OCc2c1cc1n(c2=O)Cc2cc3ccccc3nc2-1 [CAMPTOTHECIN]	> 300 µM	–	–	–	–
COc1cccc2c1C(=O)c1c(O)c3c(c(O)c1C2=O)C[C@@](O)(C(=O)CO)C[C@@H]3O[C@H]1C[C@H](N)[C@H](O)[C@H](C)O1 [DOXORUBICIN]	25 µM	1 µM	–	–	–
O=C1Oc2cc(O)ccc2/C1=C\c1ccc(O)cc1 [ISOAUROSTATIN]	> 400 µM	> 400 µM	> 400 µM	> 400 µM	> 400 µM
C=C1NC(=O)C(C)C(CCC(C)C(=O)/C=C/C(C)=C/CC(C)CCCCCCC)OC(=O)[C@H](CC(OS(=O)(=O)O)C(N)=O)NC(=O)[C@@H](C)CNC1=O (stereo partly drawn) [TOPOSTATIN]	7 µM	4 µM	55 µM	50 µM	29 µM
